The values that follow come from ChEMBL document CHEMBL2331537, “Effective inhibition of acid and neutral ceramidases by novel B-13 and LCL-464 analogues” (Bioorg Med Chem, 2013).

The term inhibition denotes the share of the control response that was lost under treatment. As usually defined, the pIC50 is the negative decadic logarithm of the IC50, by convention in mol/L. The pEC50 is −log10 of the EC50, conventionally taken in molar units.

pEC50, pIC50: −log10 of the molar value. Active and inactive are the calls of the source. No cut-off for these calls is given here.

Assay [1] concerns the target Neutral ceramidase (Homo sapiens) (UniProt Q9NR71). The assay can be described thus: Inhibition of human recombinant neutral ceramidase using Acyl-NBD-C12-cer as substrate at 80 uM after 2 hrs by fluorescence assay. Put shortly: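 Recombinant human enzyme at 25 ng/mL final was in 200 mM sodium acetate pH 7.0, 200 mM NaCl, 0.1% Triton X-100. Final substrate was 15 and inhibitor 80, incubated 2 h at 37 °C. Reactions were chloroform/methanol quenched and cleaved/uncleaved NBD substrate resolved by TLC with fluorescence imaging. Values are % of no-inhibitor control, mean SD, three experiments.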

Assay [2] addresses T1, Acid ceramidase (Homo sapiens) (UniProt Q13510).
T1 sequence (whole entry): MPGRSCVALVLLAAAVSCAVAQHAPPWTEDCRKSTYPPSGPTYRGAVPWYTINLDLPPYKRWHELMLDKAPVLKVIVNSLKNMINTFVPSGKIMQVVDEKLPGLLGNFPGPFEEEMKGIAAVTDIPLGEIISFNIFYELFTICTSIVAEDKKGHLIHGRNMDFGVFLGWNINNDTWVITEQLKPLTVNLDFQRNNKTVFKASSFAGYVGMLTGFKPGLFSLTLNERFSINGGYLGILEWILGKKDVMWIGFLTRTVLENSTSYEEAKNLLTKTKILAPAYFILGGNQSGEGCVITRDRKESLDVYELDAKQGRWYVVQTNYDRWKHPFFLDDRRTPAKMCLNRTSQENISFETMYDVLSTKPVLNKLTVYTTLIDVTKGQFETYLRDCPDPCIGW
The assay can be described thus: Inhibition of human recombinant acid ceramidase using Acyl-NBD-C12-cer as substrate at 80 uM after 8 hrs by fluorescence assay. In short, it runs like this:
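Recombinant human enzyme (60 total protein) was in 200 mM sodium acetate pH 4.5, 200 mM NaCl, 0.1% Triton X-100, DMSO <5% v/v. Final substrate was 15 and inhibitor 80, incubated 8 h at 37 °C. Reactions were quenched with chloroform/methanol 2:1 and NBD-fatty acid separated by TLC. Imaging used ex 430/em 550 nm; % hydrolysis versus no-inhibitor control, mean SD, three experiments.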

In assay [3] the test system is MDA-MB-231. The assay can be described thus: Elevation of total ceramide level in human MDA-MB-231 cells at 50 uM after 24 hrs by LC-MS/MS analysis relative to control. Type of assay: functional. In short, it runs like this:
(§1)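 MDA-MB-231 cells were exposed to inhibitor for 24 h at 37 °C at the concentration given in each line. Lipids were extracted by modified Bligh & Dyer with 20 pmol C17-ceramide as internal standard. Analysis was positive-mode LC–MS/MS on a C18 column, isocratic acetonitrile/2-propanol 3:2 with 1% formic acid. Values are mean SD of three independent experiments versus control.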

Assay [4] relates to MDA-MB-231. The assay can be described thus: Elevation of total ceramide level in human MDA-MB-231 cells at 25 uM after 24 hrs by LC-MS/MS analysis relative to control. It counts as functional. In short, it runs like this: as §1
Assay [5] concerns the target Alkaline ceramidase 2 (Homo sapiens, UniProt Q5QJU3). The assay can be described thus: Inhibition of alkaline ceramidase 2 in human HL-60 cells using 3H]C16-ceramide as substrate after 1 hr by liquid scintillation counting analysis. It counts as cell-based.
Assay [6] has as its system MDA-MB-231. As to the kind of experiment: Elevation of C18-ceramide level in human MDA-MB-231 cells at 50 uM by LC-MS/MS analysis. It counts as functional, cell-based. In short, it runs like this:
as §1

In assay [7] the test system is MDA-MB-231. The assay can be described thus: Elevation of C18-ceramide level in human MDA-MB-231 cells at 25 uM by LC-MS/MS analysis. It counts as functional, cell-based. Put shortly: as §1
Assay [8] concerns MDA-MB-231. As to the kind of experiment: Elevation of C24-ceramide level in human MDA-MB-231 cells at 25 uM by LC-MS/MS analysis. It counts as functional, cell-based. In short, it runs like this: as §1
Assay [9] relates to MDA-MB-231. The assay can be described thus: Elevation of C16-ceramide level in human MDA-MB-231 cells at 25 uM by LC-MS/MS analysis. It counts as functional, cell-based. In short, it runs like this: as §1
The test system of assay [10] is MDA-MB-231. The assay can be described thus: Elevation of C16-ceramide level in human MDA-MB-231 cells at 50 uM by LC-MS/MS analysis. Type of assay: functional, cell-based. In short, it runs like this:
as §1

For assay [11], the system named is HL-60. The assay can be described thus: Cytotoxicity against human HL60 cells assessed as growth inhibition by trypan blue dye exclusion assay.
For assay [12], the system named is MDA-MB-231. The assay can be described thus: Elevation of C24-ceramide level in human MDA-MB-231 cells at 50 uM by LC-MS/MS analysis. Type of assay: functional, cell-based. In short, it runs like this:
as §1

The subject of assay [13] is MDA-MB-231. The assay can be described thus: Induction of apoptosis in human MDA-MB-231 cells assessed as increase in cytoplasmic histone-associated DNA fragment level after 24 hrs by ELISA. It counts as functional, cell-based. Particulars: MDA-MB-231, 24 h. Put shortly: (§2)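 Cells were seeded for 24 h, then treated 24 h in DMEM with compound or DMSO vehicle. Cytoplasmic histone-associated DNA fragments were measured photometrically by Cell Death Detection ELISA Plus, following the kit protocol. Values are % of control (mean S.D., n = 3); dose–response is read as optical density.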
A general note: ELISA stands for enzyme-linked immunosorbent assay.

Assay [14] relates to MDA-MB-231. As to the kind of experiment: Induction of apoptosis in human MDA-MB-231 cells assessed as increase in cytoplasmic histone-associated DNA fragment level at 25 to 50 uM after 24 hrs by ELISA relative to control. It counts as functional. In short, it runs like this: as §2

Neutral ceramidase (Homo sapiens), sequence (Q9NR71 whole entry): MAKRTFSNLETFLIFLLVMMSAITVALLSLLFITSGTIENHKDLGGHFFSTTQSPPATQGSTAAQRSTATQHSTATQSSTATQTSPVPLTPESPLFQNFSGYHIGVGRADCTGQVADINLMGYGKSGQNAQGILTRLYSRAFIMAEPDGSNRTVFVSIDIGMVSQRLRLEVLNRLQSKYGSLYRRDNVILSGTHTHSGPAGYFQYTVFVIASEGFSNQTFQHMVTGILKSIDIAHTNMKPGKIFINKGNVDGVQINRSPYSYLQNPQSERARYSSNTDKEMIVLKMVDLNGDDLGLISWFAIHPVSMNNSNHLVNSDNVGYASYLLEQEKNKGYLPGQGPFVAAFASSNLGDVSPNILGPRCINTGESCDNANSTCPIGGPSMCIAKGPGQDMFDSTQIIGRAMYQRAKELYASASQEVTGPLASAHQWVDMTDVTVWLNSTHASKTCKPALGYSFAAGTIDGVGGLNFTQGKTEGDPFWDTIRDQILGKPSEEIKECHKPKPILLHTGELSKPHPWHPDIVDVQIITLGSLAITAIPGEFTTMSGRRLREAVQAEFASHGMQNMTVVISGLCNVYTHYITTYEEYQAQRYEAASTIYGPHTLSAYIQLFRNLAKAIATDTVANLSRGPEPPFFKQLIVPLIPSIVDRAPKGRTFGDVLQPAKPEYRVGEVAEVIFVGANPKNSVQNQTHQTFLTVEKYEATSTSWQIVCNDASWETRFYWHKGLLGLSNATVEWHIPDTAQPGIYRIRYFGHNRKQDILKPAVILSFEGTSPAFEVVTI

Consider `CCCCCCCCCCCCCC(=O)N[C@H](C(=O)O)[C@H](O)c1ccc([N+](=O)[O-])cc1`, for which the inhibition result in [1] was “inactive”. Moreover, in assay [2], the inhibition entry was “Active”. The Activity in [3] and in assay [4] was 150% throughout.

`CCCCCCCCCCCCCC(=O)NCC(O)c1ccccc1` (racemic): the Activity result in [3] is “>=150%”.

For the compound `CN(C)CCCCCCCCCCCC(=O)NCC(O)c1cccnc1` (racemic), the inhibition entry in assay [1] and in [2] was “inactive” throughout. The compound also came in with an Activity in assay [3] below 150%.

In the case of `CCCCCCCCCCCCCC(=O)N[C@H](C)[C@@H](O)c1ccccc1`, the pIC50 in assay [5] is 6.00. The inhibition worked out at 8% in [1] and 60% in assay [2].

For `CCCCCCCCCCCCCC(=O)N[C@H](CO)[C@H](O)c1ccc([N+](=O)[O-])cc1`, the outcome in assay [6], in assay [10] and in assay [12] was Active. Moreover, the outcome in assay [7], in [8] and in assay [9] was inactive. The inhibition entry in assay [2] is “Active”. Also, the pIC50 in [11] was 5.82. In addition, the Activity in [3] was found to be 350%; in assay [4], 150%.

Take `CCCCCCCCCCCCCC(=O)N[C@H](CO)[C@H](O)c1ccc(N)cc1`: the pEC50 in [13] is 4.23. Besides, the inhibition result in [1] and in assay [2] was “Active” each time. In addition, the Activity in assay [3] and in [4] was 300% throughout. For the same compound, the “fold change (FC)” value in [14] is given as 3.

`CN(C)CCCCCCCCCCCC(=O)NCC(O)c1ccccc1` (racemic): in assay [3], the Activity entry is “>=150%”.

For `C[C@@H](NC(=O)CCCCCCCCCCCN(C)C)[C@@H](O)c1ccccc1`, the Activity result in assay [3] was “>=150%”.

With `CCCCCCCCCCCCCC(=O)N[C@H](CO)C(=O)c1ccc([N+](=O)[O-])cc1`, the inhibition result in [1] and in assay [2] was “Active” each time.

Regarding `CN(C)CCCCCCCCCCCC(=O)N[C@H](CO)[C@H](O)c1ccc([N+](=O)[O-])cc1`, the inhibition in assay [1] was found to be 30%. In [2], the inhibition result was “Active”. The Activity entry in assay [3] was “>=150%”.

For `CN(C)CCCCCCCCCCCC(=O)NCC(O)c1ccncc1` (racemic), the inhibition entry in assay [1] and in [2] was “inactive” each time. The Activity entry in assay [3] is “>=150%”.
